Reference: ChEMBL document CHEMBL3286090, “Cryptocaryol Structure-Activity Relationship Study of Cancer Cell Cytotoxicity and Ability to Stabilize PDCD4” (ACS Med Chem Lett, 2014)
pIC50: −log10 of the molar value. Calls of active or inactive are those of the source. The calls are words filed in the database; no cut-off is given here.

Tests used:
[1] = tested on: HT-29; assay: Cytotoxicity against human HT-29 cells after 72 hrs by MTT assay; format: functional, cell-based; conditions: HT-29, 72 h
Summary of the method: (§1)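 Cancer cell lines exposed to compound over a concentration range; viability read by MTT; IC50 in μM derived from dose-response.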

[2] = tested on: MCF7; assay: Cytotoxicity against human MCF7 cells after 72 hrs by MTT assay; format: functional, cell-based; conditions: MCF7, 72 h; summary of the method: as §1
[3] = target: T1, Programmed cell death protein 4 (Homo sapiens) (UniProt Q53EL6); assay: Inhibition of TPA-induced PDCD4 degradation in human MCF7 cells at 1 uM treated 30 mins before TPA challenge measured after 6 hrs by Western blot analysis relative to TPA treated control; format: cell-based
T1 sequence (whole entry): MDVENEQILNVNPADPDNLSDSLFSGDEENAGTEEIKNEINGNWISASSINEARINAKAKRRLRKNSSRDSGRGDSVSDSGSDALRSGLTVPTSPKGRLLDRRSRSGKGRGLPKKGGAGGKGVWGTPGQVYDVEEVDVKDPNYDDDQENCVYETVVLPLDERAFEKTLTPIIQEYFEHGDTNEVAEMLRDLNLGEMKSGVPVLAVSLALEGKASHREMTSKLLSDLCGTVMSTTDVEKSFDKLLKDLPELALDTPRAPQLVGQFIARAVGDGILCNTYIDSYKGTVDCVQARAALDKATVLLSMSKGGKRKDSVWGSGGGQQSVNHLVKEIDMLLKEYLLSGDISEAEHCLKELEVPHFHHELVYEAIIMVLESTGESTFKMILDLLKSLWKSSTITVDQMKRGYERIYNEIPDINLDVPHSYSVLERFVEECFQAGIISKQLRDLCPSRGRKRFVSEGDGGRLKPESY
Summary of the method: (§2)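 MCF-7 seeded at 100,000 cells/well, grown 24 h, then given cryptocaryol analogues (1 μM) or rapamycin (10 nM). TPA (20 nM) added 30 min later. After a further 6 h, cells scraped and lysed in RIPA. Lysate run on 12% SDS-PAGE, blotted to PVDF, probed for PDCD4 and β-actin, chemiluminescence detection. Signal expressed relative to cells given TPA alone.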

[4] = Cytotoxicity against human H460 cells after 72 hrs by MTT assay; format: functional, cell-based; conditions: NCI-H460, 72 h; summary of the method: as §1
[5] = tested on: HT-29; assay: Potentiation of camptothecin-induced cytotoxicity against human HT-29 cells after 72 hrs by MTT assay in absence of TPA; format: functional, cell-based
[6] = tested on: HT-29; assay: Potentiation of 5-fluorouracil-induced cytotoxicity against human HT-29 cells after 72 hrs by MTT assay in absence of TPA; format: functional, cell-based
[7] = target: T1, Programmed cell death protein 4 (Homo sapiens); assay: Inhibition of TPA-induced PDCD4 degradation in human MCF7 cells at 10 nM treated 30 mins before TPA challenge measured after 6 hrs by Western blot analysis relative to TPA treated control; format: cell-based; summary of the method: as §2
[8] = tested on: HT-29; assay: Potentiation of 5-fluorouracil-induced cytotoxicity against human HT-29 cells after 72 hrs by MTT assay in absence of TPA
[9] = tested on: HT-29; assay: Potentiation of camptothecin-induced cytotoxicity against human HT-29 cells after 72 hrs by MTT assay in presence of TPA; format: functional, cell-based
[10] = tested on: HT-29; assay: Potentiation of digitoxin-induced cytotoxicity against human HT-29 cells after 72 hrs by MTT assay in absence of TPA; format: functional, cell-based
Summary of the method: (§3)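 HT-29 cells pretreated for 12 h with cryptocaryol at 1 μM, with rapamycin at 10 nM as the reference stabilizer, then exposed to digitoxin over a concentration range without TPA. The read-out was the digitoxin IC50 under the combination.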

[11] = tested on: HT-29; assay: Potentiation of digitoxin-induced cytotoxicity against human HT-29 cells at 1 uM after 72 hrs by MTT assay in absence of TPA; format: functional, cell-based; summary of the method: as §3
[12] = tested on: HT-29; assay: Potentiation of digitoxin-induced cytotoxicity against human HT-29 cells at 1 nM to 10 uM after 72 hrs by MTT assay; format: functional, cell-based
[13] = tested on: HT-29; assay: Potentiation of camptothecin-induced cytotoxicity against human HT-29 cells at 1 nM to 10 uM after 72 hrs by MTT assay; format: functional, cell-based
[14] = tested on: HT-29; assay: Potentiation of camptothecin-induced cytotoxicity against human HT-29 cells at 1 uM after 72 hrs by MTT assay in presence of TPA; format: functional, cell-based
[15] = tested on: MCF7; assay: Potentiation of digitoxin-induced cytotoxicity against human MCF7 cells at 1 nM to 10 uM after 72 hrs by MTT assay; format: functional
[16] = tested on: HT-29; assay: Potentiation of 5-fluorouracil-induced cytotoxicity against human HT-29 cells after 72 hrs by MTT assay in presence of TPA; format: functional, cell-based
[17] = tested on: MCF7; assay: Potentiation of camptothecin-induced cytotoxicity against human MCF7 cells at 1 uM treated 30 mins before TPA challenge measured after 72 hrs by MTT assay; format: functional, cell-based
[18] = tested on: HT-29; assay: Potentiation of camptothecin-induced cytotoxicity against human HT-29 cells at 1 uM after 72 hrs by MTT assay in absence of TPA; format: functional, cell-based
[19] = tested on: MCF7; assay: Potentiation of camptothecin-induced cytotoxicity against human MCF7 cells at 1 nM to 10 uM after 72 hrs by MTT assay; format: functional

| Structure (SMILES) | pIC50 [1] | pIC50 [2] | Ratio [3] | pIC50 [4] | other results |
| --- | --- | --- | --- | --- | --- |
| CCCCCCCCCCCCCCC[C@@H](C[C@H](O)C[C@H](O)C[C@H](O)C[C@H](O)C[C@@H]1CC=CC(=O)O1)OC(C)=O | 5.31 | 4.88 | 1.9 | 5.11 |  |
| CCCCCCCCCCCCCCC[C@@H](C[C@@H](O)C[C@@H](O)C[C@@H](O)C[C@@H](O)CCO)OC(C)=O | 2.89 | 3.79 | 2.8 | < 3.00 |  |
| CCCCCCCCCCCCCCC[C@H](O)C[C@@H](O)C[C@@H](O)C[C@@H](O)C[C@@H](O)CCO | < 2.82 | < 3.30 | 1.8 | < 2.82 |  |
| CO[C@H]1C[C@@H]2CC[C@@H](C)[C@@](O)(O2)C(=O)C(=O)N2CCCC[C@H]2C(=O)O[C@H]([C@H](C)C[C@@H]2CC[C@@H](O)[C@H](OC)C2)CC(=O)[C@H](C)/C=C(\C)[C@@H](O)[C@@H](OC)C(=O)[C@H](C)C[C@H](C)/C=C/C=C/C=C/1C |  |  |  |  | Activity [5]: inactive; Activity [6]: inactive; Ratio [7]: 6.6; Activity [8]: inactive; Activity [9]: inactive; Activity [10]: inactive |
| CCCCCCCCCCCCCCC[C@@H](O)C[C@H](O)C[C@H](O)C[C@H](O)C[C@H](O)C[C@@H]1CC=CC(=O)O1 | 5.39 | 4.59 | 3.8 | 5.10 |  |
| CCCCCCCCCCCCCCC[C@@H](C[C@@H](O)C[C@@H](O)C[C@@H](O)C[C@@H](O)C[C@H]1CC=CC(=O)O1)OC(C)=O | 5.54 | 5.24 | 4.5 | 5.42 | Activity [11]: inactive; Activity [6]: inactive; Activity [12]: inactive; Activity [13]: inactive; Activity [14]: inactive; CI [15]: 1.04; Activity [16]: inactive; Activity [17]: inactive; Activity [18]: inactive; CI [19]: 1.12 |
| CCCCCCCCCCCCCCC[C@H](C[C@H](O)C[C@H](O)C[C@H](O)C[C@H](O)C[C@@H]1CC=CC(=O)O1)OC(C)=O | 5.62 | 5.05 | 3.6 | 5.40 |  |
| CCCCCCCCCCCCCCC[C@H](O)C[C@@H](O)C[C@@H](O)C[C@@H](O)C[C@@H](O)C[C@H]1CC=CC(=O)O1 | 5.38 | 5.09 | 3.6 | 5.27 | Activity [11]: inactive; Activity [12]: inactive; Activity [13]: inactive; Activity [14]: inactive; CI [15]: 1.34; Activity [18]: inactive; CI [19]: 0.78 |
